In the library only some 5.8% were active in any assay of this set; here they are far more common.
T cruzi growth-1: blocks T. cruzi growth in NIH3T3 culture | T. cruzi beta-gal in NIH3T3, GalScreen luminescence, 90 h | inhibition, % at 8.34 µM | actives 5.9% (n = 77,000) | AID 624255;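 active = mean inhibition above about 93%, with at least 55% of replicates each passing it, limit read from the data, passing the limit was not always enough; inconclusive = only one of those two conditions holds; inactive = neither condition holds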
IDH1 mut inh: blocks human IDH1 R132H reductase activity; AID 624101; diaphorase/resazurin fluorescence, 60 min; inhibition, % at 10 µM; O75874; actives 0.18% (n = 70,000); in the data active = inhibition above about 34%; inconclusive = no clear call, values can overlap the other calls; inactive = below about 11%;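 also: 0% = DMSO and 100% = no enzyme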
Target sequence (O75874 whole entry R132H): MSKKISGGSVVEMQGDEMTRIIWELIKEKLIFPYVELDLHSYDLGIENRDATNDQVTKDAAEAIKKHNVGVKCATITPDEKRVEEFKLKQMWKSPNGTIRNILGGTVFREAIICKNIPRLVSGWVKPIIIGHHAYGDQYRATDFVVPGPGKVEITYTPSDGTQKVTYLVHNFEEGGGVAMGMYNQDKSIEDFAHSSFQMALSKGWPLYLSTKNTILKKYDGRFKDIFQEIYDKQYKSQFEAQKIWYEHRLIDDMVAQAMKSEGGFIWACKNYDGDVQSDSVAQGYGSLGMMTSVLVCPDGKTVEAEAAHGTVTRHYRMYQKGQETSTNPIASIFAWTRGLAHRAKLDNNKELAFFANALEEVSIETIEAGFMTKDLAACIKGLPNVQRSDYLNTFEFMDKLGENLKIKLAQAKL
Pf Dd2 inh: P. falciparum Dd2 growth inhibition. AID 1159554. actives 2.3% (n = 94,000). SYBR Green, 72 h; hits give low values. activity change, % at 10 µM; in the data active = activity change below about -80%; inconclusive = no clear call, values can overlap the other calls
GASC1 inh: KDM4C (human) demethylase inhibition | GST-KDM4C 2-372, H3K9me3 peptide, LANCE TR-FRET | Q9H3R0 | AID 720574 | inhibition, % at 12.5 µM | actives 0.15% (n = 96,000);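 active = mean replicate inhibition above about 25%, with at least 55% of replicates also reaching it, limit read from the data, passing the limit was not always enough; inconclusive = only one of those two conditions met; inactive = neither condition met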
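Assay system: GST-GASC-1 enzyme fragment 2-372 | Amount: 10 nM enzyme | Medium: HEPES buffer, pH 7.5, plus ascorbate | Reagent: H3K9me3 peptide substrate, Fe(II), 2-oxoglutarate | Doses: Single-point compound screen | Incubation: 30 min demethylation and 1 h detection at room temperature | Measured by: LANCE TR-FRET, excitation 340 nm, emissions 618 and 671 nm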
T cruzi growth-2: inhibitors of T. cruzi proliferation. shares compounds with T cruzi growth-1. T. cruzi beta-gal in NIH3T3, GalScreen luminescence, 90 h. inhibition, % at 8.35 µM. actives 72% (n = 5,600);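 active = mean replicate inhibition above about 95% and at least 55% of replicates individually reaching it, limit read from the data; inconclusive = only one of the two criteria is met; inactive = neither criterion is met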
T cruzi growth-3: Trypanosoma cruzi proliferation inhibition; inhibition, % at 2.09 µM; shares compounds with T cruzi growth-1; T. cruzi beta-gal in NIH3T3, GalScreen luminescence, 90 h; actives 21% (n = 5,600);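 active = mean inhibition above about 95%, with at least 55% of replicates also reaching it, limit read from the data; inconclusive = meets just one of the two conditions; inactive = meets neither condition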;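 also: plate controls were neutral control median for no effect and positive control median for full effect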
3T3 cytotox: kills mouse NIH/3T3 fibroblasts; shares compounds with T cruzi growth-1; cytotoxicity (signal decrease), % at 8.35 µM; AID 651742; NIH/3T3 viability, CellTiter-Glo ATP luminescence, 90 h; actives 14% (n = 5,600);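 active = mean signal decrease across replicates above about 35% based on untreated-well scatter, with enough replicates individually passing, limit read from the data; inconclusive = no rule stated though some were filed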;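 also: 0% = median of neutral control wells and 100% = median of positive control wells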
NIH3T3 tox 2: cytotoxicity in mouse NIH/3T3 fibroblasts; inhibition, % at 24.9 µM; actives 56% (n = 5,600); NIH/3T3 viability, CellTiter-Glo ATP luminescence, 90 h; shares compounds with T cruzi growth-1;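 active = mean loss of cell viability signal at or above a set limit, and enough replicates individually reaching it; inconclusive = meets only the mean limit or only the replicate share; inactive = meets neither condition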;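 also: 0% = median of neutral control wells and 100% = median of positive control wells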
Starred values were filed as active, the others as inactive; u = inconclusive; x = no result shown.

SMILES	T cruzi growth-1	IDH1 mut inh	Pf Dd2 inh	GASC1 inh	T cruzi growth-2	T cruzi growth-3	3T3 cytotox	NIH3T3 tox 2
Cc1noc(C)c1NC(=O)Nc1ccc2c(c1)C(=O)N(C)[C@@H]1CC[C@@H](CC(=O)N[C@H]3CCN(Cc4ccccc4)C3)O[C@H]1CO2	102*	x	8	2	17	-25	-1	-1
COc1ccc(NC(=O)N(C)C[C@@H]2Oc3cc(C#CCC(C)C)ccc3S(=O)(=O)N([C@H](C)CO)C[C@@H]2C)cc1	104*	-10	-66	-4	101*	92	27	63*
C[C@H]1CN([C@@H](C)CO)C(=O)Cc2cc(NC(=O)Nc3ccc(C(F)(F)F)cc3)ccc2O[C@H]1CN(C)Cc1ccc(C(=O)Nc2ccccc2N)cc1	80	x	-35	9	x	x	x	x
Cc1ccc(-n2c(SCC(=O)Nc3ccc(F)c(F)c3)nnc2-c2ccc(Cl)cc2)cc1	x	0	x	x	x	x	x	x
O=C(c1cccc(F)c1)N1CCCCN2[C@@H](CO)[C@@H](c3ccc(-c4ccncc4)cc3)[C@@H]2C1	82	x	8	-1	x	x	x	x
C[C@@H]1CN([C@H](C)CO)C(=O)c2cccc(NC(=O)c3ccc(-c4nccs4)cc3)c2O[C@H]1CN(C)Cc1ccccc1	67	0	-19	1	x	x	x	x
CCCC#Cc1cnc2c(c1)C(=O)N([C@H](C)CO)C[C@@H](C)[C@@H](CN(C)S(=O)(=O)c1cccc(OC)c1)O2	104*	0	-16	0	99*	62	37*	65*
CC(C)CC#Cc1cnc2c(c1)C(=O)N([C@H](C)CO)C[C@H](C)[C@@H](CN(C)Cc1ccccc1F)O2	103*	-2	-29	1	111*	79	8	103*
COc1ccc(C#Cc2cnc3c(c2)C(=O)N([C@H](C)CO)C[C@H](C)[C@H](CN(C)S(C)(=O)=O)O3)cc1OC	31	-2	-28	0	x	x	x	x
C=CCC/C=N/NC(=O)CCCCCCC(=O)Nc1ccccc1O	x	0	x	x	x	x	x	x
COc1ccccc1S(=O)(=O)N(C)C[C@@H]1Oc2cc(C#CCC(C)C)ccc2S(=O)(=O)N([C@@H](C)CO)C[C@@H]1C	u	1	-87*	6	103*	107*	-3	56*
CC(C)(C)c1cc(C(C)(C)C)n(-c2ccc(-n3cccc3)cc2)n1	x	0	x	x	x	x	x	x
CCCN(C)C[C@H]1OCCCC[C@@H](C)Oc2ccc(NC(=O)Nc3ccc(F)cc3)cc2C(=O)N([C@H](C)CO)C[C@@H]1C	100*	x	-66	-1	101*	49	1	-7
CO[C@@H]1CN(C)C(=O)c2ccc(NC(=O)C3CC3)cc2OC[C@@H](C)N(C(=O)c2ccccn2)C[C@@H]1C	40	0	-18	-1	x	x	x	x
Cc1cccc(S(=O)(=O)N2CC[C@@H]3[C@@H](CO)Nc4ccc(-c5ccccc5F)cc4[C@@H]32)c1	1	x	17	-1	x	x	x	x
CO[C@@]12[C@@H]3NC3CN1C1=C(C(=O)C(N)=C(C)C1=O)[C@@H]2COC(N)=O (stereo partly specified)	x	0	x	x	x	x	x	x
COc1ccc(CN(C)C[C@@H]2OCCCC[C@@H](C)Oc3ccc(NC(=O)Nc4cccc5ccccc45)cc3C(=O)N([C@@H](C)CO)C[C@@H]2C)cc1	94	0	-32	-1	x	x	x	x
O=C(c1ccc(F)cc1)N1CC[C@H]2[C@H](CO)Nc3ccc(C#Cc4ccccc4F)cc3[C@H]21	x	x	-69	0	x	x	x	x
C[C@@H]1CCCCO[C@H](CN(C)Cc2ccc(C(F)(F)F)cc2)[C@H](C)CN([C@H](C)CO)C(=O)c2cc(NC(=O)Nc3cccc4ccccc34)ccc2O1	u	1	-68	-9	105*	117*	13	10
C[C@@H]1CN([C@@H](C)CO)C(=O)c2cc(C#Cc3ccccn3)cnc2O[C@H]1CN(C)Cc1cncnc1	105*	-8	22	3	102*	35	-13	18
O=C(CCN1C(=O)c2ccccc2C1=O)Nc1ccc([N+](=O)[O-])cc1	x	0	x	x	x	x	x	x
CCCN(C)C[C@@H]1Oc2cc(C#Cc3ccccc3)ccc2S(=O)(=O)N([C@H](C)CO)C[C@@H]1C	44	1	-78	-3	x	x	x	x
C[C@H]1CN([C@@H](C)CO)C(=O)c2cccc(NC(=O)c3ccc(-c4nccs4)cc3)c2O[C@H]1CN(C)C(=O)Nc1ccc(C(F)(F)F)cc1	95	x	-45	-3	x	x	x	x
CN1c2ccc(-c3ccc(F)cc3)cc2[C@@H]2[C@@H](CCN2C(=O)c2ccccn2)[C@H]1CO	35	x	-7	2	x	x	x	x
C[C@@H]1CCCCO[C@@H](CN(C)C(=O)C2CCCCC2)[C@@H](C)CN([C@H](C)CO)C(=O)c2cc(NC(=O)Nc3ccc(C(F)(F)F)cc3)ccc2O1	117*	x	-50	20	87	63	30	26*
SMILES	T cruzi growth-1	IDH1 mut inh	Pf Dd2 inh	GASC1 inh	T cruzi growth-2	T cruzi growth-3	3T3 cytotox	NIH3T3 tox 2
CCC(=O)N1CC[C@H]2[C@@H]1c1cc(-c3cccc(OC)c3)ccc1N(C)[C@H]2CO	99*	x	-1	0	101*	77	11	-4
COCC#Cc1ccc([C@@H]2[C@@H](CO)N3CCCCN(S(=O)(=O)c4ccccc4F)C[C@H]23)cc1	87	x	-53	x	x	x	x	x
COc1ccc(S(=O)(=O)N(C)C[C@@H]2Oc3cc(C#CC4CC4)ccc3S(=O)(=O)N([C@@H](C)CO)C[C@@H]2C)cc1	110*	x	-53	0	104*	101*	-19	27*
C[C@@H]1CCCCO[C@@H](CN(C)S(=O)(=O)c2ccccc2)[C@@H](C)CN([C@@H](C)CO)C(=O)c2cc(NS(=O)(=O)c3ccc(Cl)cc3)ccc2O1	118*	x	-34	1	101*	74	5	18
C[C@@H]1CCCCO[C@@H](CN(C)C(=O)Nc2cccc3ccccc23)[C@H](C)CN([C@H](C)CO)C(=O)c2cc(NC(=O)Nc3ccc(F)cc3)ccc2O1	96*	1	-51	-2	102*	109*	-10	2
C/C=C/c1ccc([C@H]2[C@@H](CO)N(C(C)=O)[C@@H]2CNC(=O)c2ccccc2)cc1	104*	x	5	-1	97*	-87	-24	-31
Cc1nnc(SCC(=O)Nc2ccc([N+](=O)[O-])cc2O)s1	x	0	x	x	x	x	x	x
CC(C)(C)OC(=O)NC1(/C=N/NC(=O)CCCCCC(=O)NO)CCCC1	x	0	x	x	x	x	x	x
CCC(=O)N1CC[C@@H]2[C@H]1c1cc(-c3ccccc3)ccc1N(C)[C@H]2CO	36	x	-5	2	x	x	x	x
C[C@H]1CN([C@@H](C)CO)C(=O)c2c(c3ccccc3n2C)-c2ccccc2CO[C@@H]1CN(C)S(=O)(=O)c1ccsc1	114*	x	-80*	-4	107*	57	1	9
C[C@@H]1CN([C@@H](C)CO)C(=O)c2ccccc2-c2ccccc2CO[C@H]1CN(C)C(=O)Nc1ccnc(N2CCOCC2)c1	109*	-1	-12	-1	102*	92	6	11
CCCC#Cc1ccc2c(c1)O[C@H](CN(C)C(=O)CC1CC1)[C@@H](C)CN([C@H](C)CO)S2(=O)=O	101*	0	-46	2	108*	48	4	20

Assay outcomes (PubChem BioAssay)
